assay: Toxicity liver stage against HepG2, at 10uM; type: cell-based; design: test concentration 10 uM, cell line HepG2-A16-CD81EGFP; conditions: human, HepG2-A16-CD81EGFP cells; read-out: INHIBITION
Summary of the method: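 Uninfected HepG2-A16-CD81EGFP cells, 3 × 10^3 per well, 1536-well, plated on prespotted compound at 10 μM final, parasite-free screening media added to match infected plates; puromycin 10 μM positive, DMSO 0.5% negative; run in parallel with 48 h PbLuc assay at 37 °C, 5% CO2; viability by CellTiter-Glo luminescence, normalized to controls.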

Row | SMILES | cytotoxicity at 10 µM
1 | O=C(N[C@@H]1CNCCC[C@H]1O)c1ccc(OCCN2CCCC2)cc1 | -0.155%
2 | COCC(=O)Nc1ccc([C@@H](O)[C@H]2COCC(=O)N2C)cc1 | 10.3%
3 | CNC(=O)[C@@H]1[C@H]2CN(Cc3ccccn3)CCN2C[C@H]1c1ccccc1 | 3.38%
4 | O=C(C1CCC1)N1CCC(=O)N(C2CC2)Cc2cc(F)ccc21 | -7.76%
5 | CNc1oc(-c2ccc(OC)c(S(=O)(=O)N(C)C)c2)nc1C#N | 1.71%
6 | CN1C(=O)c2cccc(NC(=O)c3ccc4c(c3)OCCO4)c2C1=O | 4.02%
7 | CSCCC(C)(O)CNC(=O)c1ccsc1 (stereo unspecified) | -4.57%
8 | COC1(CNC(=O)c2cccc(C#N)c2)CCSC1 (stereo unspecified) | -7.93%
9 | O=C1CCC2(CCCN(C(=O)NCc3ccccc3)CC2)N1 (stereo unspecified) | 5.23%
10 | CC(C)NC(=O)CC1COC2(CCN(Cc3ccco3)CC2)C1 (stereo unspecified) | -0.567%
11 | Cc1ncnc2c1CCN(C(=O)c1cccc(F)c1)CC2 | 8.27%
12 | CCOCC1COCCC12CCN(C(=O)CCOC)CC2 (stereo unspecified) | -6.4%
13 | O=C(N1CCOCC1)[C@@]12CCO[C@@H]1CCN(C1CCCC1)C2 | 7.83%
14 | Cn1ncc2c1NC(=O)CC2c1cc(Cl)ccc1F (stereo unspecified) | 78.6%
15 | O=C1CC(c2ccc(C(=O)O)cc2)c2ncn(-c3ccccc3)c2N1 (stereo unspecified) | -1.04%
16 | Cc1nc(N(C)C)nc2c1COCC21CCN(C(=O)NC(C)C)C1 (stereo unspecified) | -13%
17 | c1ccc(CN2CC[C@H]3CO[C@H](CNc4ncccn4)[C@H]3C2)nc1 | -9.63%
18 | Cc1nn(C)cc1CN(C)C(=O)c1cnccn1 | -5.2%
19 | O=C(O)c1ccc(COc2cccc(Cl)c2)s1 | 8.96%
20 | Cc1nn(C)c2cnn(CC(=O)NCc3cccs3)c12 | 6.28%
21 | CCN1CCCC(O)(CN(C)Cc2ccccc2F)C1 (stereo unspecified) | -6.43%
22 | COc1ccc2oc(-c3cn(C)nc3C)c(O)c(=O)c2c1 | 9.96%
23 | Cc1nc(NCCc2ccc(Cl)cc2)cc(C(=O)N2CCCCC2)n1 | -23%

Row | SMILES | cytotoxicity at 10 µM
24 | Cc1nc(CN2CCCC2c2[nH]ncc2C(=O)N(C)C)cs1 (stereo unspecified) | -0.722%
25 | CCN1CCCc2cc(CN3CCc4c(nc(C)[nH]c4=O)C3)ccc21 | -1.02%
26 | CN(C)c1nccc(C2CN(c3ccccc3)CCO2)n1 (stereo unspecified) | -2.4%
27 | CC(=O)N1CC(C(=O)NC(C)c2cnn(C)c2C)C1 (stereo unspecified) | 4.65%
28 | CNC(=O)C1CN(C)CCN(CCCOc2ccccc2F)C1 (stereo unspecified) | -1%
29 | Fc1cccc(-c2nccnc2C2CCCNC2)c1 (stereo unspecified) | -16.5%
30 | Nc1nonc1C(=O)N1Cc2ccccc2OC2(CCOCC2)C1 | -29.5%
31 | NCc1cnn(-c2ccccc2C(=O)NCCc2ccncc2)c1 | 0.664%
32 | COCC(=O)N1CCC(c2cncc(-c3cccc(F)c3)n2)CC1 | -11.3%
33 | O=C(O)C1(Cc2cc(-c3ccc(F)cc3)no2)CCOCC1 | -20.8%
34 | CC(=O)N1CCN([C@@H]2CCC[C@@H](NC(=O)c3cccnc3)[C@H]2O)CC1 | -0.00173%
35 | CC(=O)N1CCC(Cc2cccc(-c3c(C)noc3C)n2)C1 (stereo unspecified) | 0.664%
36 | CC(=O)N1CCC(c2n[nH]c3nccnc23)CC1 | -8.69%
37 | Cc1ccccc1SCC(=O)NC1CCC(O)CC1 (stereo unspecified) | 9.58%
38 | CC(C)CCC(=O)N1CCC2(CC1)OCCO2 | -0.457%
39 | COC(=O)COc1ccc(-c2noc(C3CCCO3)n2)cc1 (stereo unspecified) | 1.07%
40 | Cc1ccc(F)c(S(=O)(=O)Nc2cn(C)cc(Br)c2=O)c1 | -7.73%
41 | c1cncc(-c2noc(CNC3CCCN(c4cccnn4)C3)n2)c1 (stereo unspecified) | 3.26%
42 | Cc1cnn(CC2CCCCN2C(=O)Cc2c(C)noc2C)c1 (stereo unspecified) | -0.807%
43 | COc1ccc(F)c(NCc2cnn(C3CCS(=O)(=O)C3)c2)c1 (stereo unspecified) | 2.65%
44 | Cc1noc(C)c1CNC(=O)N1Cc2ccccc2N(C)CC1C (stereo unspecified) | -2.42%
45 | Cc1cnn(C2CN(Cc3noc(-c4ccccc4)n3)C2)c1 | -1.52%
46 | CCC(C(=O)N1CCCN(CCN(C)C)CC1)N1CCCC1=O (stereo unspecified) | 4.38%

Row | SMILES | cytotoxicity at 10 µM
47 | COc1ccccc1CC(=O)NC(CC(=O)O)c1ccc(C)cc1 (stereo unspecified) | 11.2%
48 | N#CCCCS(=O)(=O)N1CCCC1CC(=O)c1cccs1 (stereo unspecified) | -5.07%
49 | CCc1nc(CN(C)CC2CCN(CC(C)O)CC2)no1 (stereo unspecified) | -10.3%
50 | CCS(=O)(=O)CCNC(=O)c1ccc(-c2ccc(C)cc2)cc1F | -14.2%
51 | Cn1cc(CN2CCC3(CC2)CN(c2cccnc2)C(=O)CO3)cn1 | -103%
52 | O=C1CC(c2ccccc2)C2(CCN(Cc3ccncc3)CC2)N1 (stereo unspecified) | -4.72%
53 | O=C(Nc1cccnc1)[C@@H]1C[C@H]2OCC[C@H]2N(Cc2nccs2)C1 | 5.02%
54 | Cc1ccc(CNCC2Cn3nnc(-c4cnn(C)c4)c3CO2)o1 (stereo unspecified) | 2.42%
55 | OCc1csc(N2C[C@@H](CN3CCCCCC3)[C@@H](CO)C2)n1 | 2.65%
56 | COC[C@@H]1CCCN1C(=O)CCc1c(C)nn(C)c1C | 5.01%
57 | Cc1cc(N[C@H](CO)c2ccccc2)n2nc(C)cc2n1 | -1.58%
58 | CCn1cc(CN2CCCN(C3Cc4ccccc4C3)CC2)cn1 | 2.66%
59 | Cc1ccccc1Oc1ncccc1CNS(=O)(=O)N(C)C | -4.09%
60 | CCC(CO)N(C/C(C)=C/c1ccco1)Cc1ccccn1 (stereo unspecified) | -2.46%
61 | c1cncc(-c2noc(CNc3ncnc4c3CCNCC4)n2)c1 | 3.18%
62 | CCS(=O)(=O)c1ncc(CN(C)Cc2ccc(C)o2)n1CCOC | -4.66%
63 | CC(C)n1cc(C(=O)NCCc2cn3ccsc3n2)cn1 | 8.67%
64 | OCC1(CC2CC2)CCCN(Cc2ccc(C(F)(F)F)nc2)C1 (stereo unspecified) | -5.96%
65 | CC(=O)c1cc(CN2CCCCC2c2nc3cc(F)ccc3[nH]2)cs1 (stereo unspecified) | -1.08%
66 | Cc1n[nH]c(C)c1CCCN(C)c1cc(N(C)C)ncn1 | -3.37%
67 | CC(C)c1cc(C(=O)N(Cc2ccncc2)CC2CCCO2)no1 (stereo unspecified) | 15.6%
68 | Cc1ccc(CCN2C(=O)CC[C@H]3CN(Cc4cnn(C)c4)CC[C@H]32)o1 | -2.19%
69 | Cn1c(CN2CCOCC2)nnc1C1CCCN(C(=O)CCC2CC2)C1 (stereo unspecified) | 6.72%

Row | SMILES | cytotoxicity at 10 µM
70 | Cc1cc(C(=O)N2CCC(c3nccn3Cc3ccccn3)CC2)no1 | -1.85%
71 | CCSCC(C)NCc1ccccc1-n1ccnc1 (stereo unspecified) | 11.7%
72 | Cc1ccc(Cn2cc(C)c(N)n2)cc1 | -0.751%
73 | COc1cccc(CNc2cnn(CC(F)F)c2)c1 | -7.16%
74 | CCn1cnnc1C1CCN(C(=O)c2cccc(C)c2C)CC1 | -3.61%
75 | CC(=O)N(C)c1nc(CN2CCCC2Cn2cncn2)cs1 (stereo unspecified) | -1.01%
76 | COC(=O)c1cccn1C1CCN(C(=O)c2cc(F)ccc2C)CC1 | -2.13%
77 | O=C(COC1CCCC1)NS(=O)(=O)c1ccc2c(c1)OCCCO2 | -15.3%
78 | O=C(CCc1ccsc1)Nc1cccnc1N1CCCC1 | -7.07%
79 | CS(=O)(=O)NC1CCN(C(=O)NCc2cc[nH]n2)CC1 | -6.37%
80 | CN(Cc1cccc(F)c1)C(=O)c1cc2c([nH]c1=O)CCCC2=O | -7.45%
81 | O=C(c1cc2c(s1)CCOC2)N1CCCC1Cn1cccn1 (stereo unspecified) | -2.06%
82 | COCc1nc(C(=O)NS(=O)(=O)c2cc(Br)ccc2C)cs1 | -1.66%
83 | CCc1ccc(C(=O)N2CCCN(Cc3nccn3CC)CC2)s1 | -8.72%
84 | O=C(COC1CCCC1)Nc1ncn(CC(=O)N2CCCCCC2)n1 | -8.16%
85 | CCC(C)N(C)CCNC(=O)c1ccccc1OCCOC (stereo unspecified) | 0.386%
86 | CC(C)C(=O)NC1CCCN(C(=O)c2ccccc2O)C1 (stereo unspecified) | -2.55%
87 | Cc1ccc(NC2CCN(C(=O)CCCn3ccnc3C)CC2)nn1 | -11.8%
88 | Cc1cc(C)n(CC2CCCN2C(=O)CCCNc2ncccn2)n1 (stereo unspecified) | -19%
89 | COc1ccc2c(c1)CN(Cc1nc3ccsc3c(=O)[nH]1)CC2 | -4.64%
90 | CCN1CCN(c2ccc(CNC(=O)c3c(C)noc3C)cn2)CC1 | 0.265%
91 | Cc1ccn2cc(C(=O)N3CCCC3c3c(C)nn(C)c3C)nc2c1 (stereo unspecified) | 3.2%
92 | O=C(CSc1ccc(F)c(F)c1)NS(=O)(=O)c1ccc2c(c1)OCCO2 | -4.28%

Row | SMILES | cytotoxicity at 10 µM
93 | CN(C)Cc1cc(C2CCN(C(=O)C3CC34CCC4)CC2)nn1C (stereo unspecified) | -15%
94 | CC(C)c1ncc(CN2CCC(CO)C2)cn1 (stereo unspecified) | -25.8%
95 | CN(C)C(=O)CN1CCC2(CCCN(Cc3cccs3)C2)C1=O (stereo unspecified) | -113%
96 | c1cncc(OCC2CN(Cc3nccs3)Cc3nccn3C2)c1 (stereo unspecified) | 6.9%
97 | COc1ncc(C2(O)CCN(Cc3cccs3)CC2)c(OC)n1 | 1.9%
98 | COC[C@@H]1CCC[C@]12CN(Cc1ccco1)CCO2 | -4.89%
99 | O=C(c1cnoc1)N1CCC[C@]2(C[C@@H](OCc3ccccn3)CO2)C1 | -9.47%
100 | COCCC(=O)N1C[C@H]2CN(Cc3cccnc3)C(=O)[C@H]2C1 | -0.95%
101 | CNC(=O)c1cc2c(nc1NCC1CC1)CCN(CC1CC1)CC2 | 0.864%
102 | O=C(Nc1cnccn1)[C@H]1CC[C@@H]2[C@@H](CCN2Cc2ccoc2)O1 | 8.86%
103 | CC(C)Nc1ncnc2c1CCN(C(=O)Cc1ccccn1)CC2 | 3.3%
104 | O=C(c1c[nH]cn1)N1CCOCC2(C1)CN(c1ccccc1)C(=O)CO2 (stereo unspecified) | -7.27%
105 | c1cnc(N2CCOC3(CCN(CC4CCOC4)CC3)C2)nc1 (stereo unspecified) | -0.777%
106 | COCCNC(=O)[C@@]12CCO[C@@H]1CCN(Cc1scnc1C)C2 | -10.6%
107 | Cc1cccc(CN2CCC3(CCCN(C(=O)NC(C)C)C3)C2=O)n1 (stereo unspecified) | 7.51%
108 | CN(Cc1cn2c(n1)CN(CC1CC1)CC2)Cc1ccco1 | 1.39%
109 | CN1CC(=O)N(c2ccccc2)CC12CCN(Cc1cccnc1)C2 (stereo unspecified) | -2.09%
110 | CC(C)C(=O)N1CCCC2(CC(C(=O)NCc3cccnc3)=NO2)C1 (stereo unspecified) | -2.77%
111 | O=C(CCn1cccn1)N1C[C@H]2CC[C@@H](C1)N(Cc1ccccn1)C2=O | -13.6%
